Source: ChEMBL document CHEMBL1123828, “Carbostyril derivatives having potent beta-adrenergic agonist properties” (J Med Chem, 1987)

Key:
Rattus norvegicus [1] = organism: Rattus norvegicus; assay: The compound was evaluated for the intrinsic activity compared to (-)-isoproterenol.; assay type: functional
Rattus norvegicus [2] = organism: Rattus norvegicus; assay: The compound was evaluated for its ability to stimulate adenylate cyclase activity; assay type: functional
In short: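 Rat reticulocyte membranes (0.01–0.05 mg protein) incubated 10 min at 32 °C in 50 mM Tris-HCl pH 7.4 with 1.6 mM ATP, 5 mM MgCl2, 1 mM EGTA, 10 mM theophylline, 0.01% BSA, creatine phosphokinase/phosphocreatine, 0.5 mM GTP and varying ligand concentrations. Stopped by boiling with EDTA buffer; cAMP measured by competitive protein binding. Basal and GTP activity subtracted; EC50 from dose-effect analysis.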

Adrenergic receptor beta = Adrenergic receptor beta (Rattus norvegicus, UniProt P18090+P10608+P26255); assay: The compound was evaluated for the inhibition of [125I]cyanopindolol binding to beta adrenergic receptor in rat reticulocyte membrane.; assay type: cell membranes

Compound	IA (Rattus norvegicus [1])	EC50 (Rattus norvegicus [2])	IC50 (Adrenergic receptor beta)
CC(C)(Cc1ccc(N)cc1)NCC(O)c1ccc(O)c2nc(O)ccc12 (centres undefined)	1	14.2 nM	22 nM
CC(C)(Cc1ccc(NC(=O)CBr)cc1)NCC(O)c1ccc(O)c2nc(O)ccc12 (centres undefined)	1.2	8.5 nM	5.3 nM
CC(C)NCC(O)c1ccc(O)c(O)c1 (single isomer, unassigned; (-)) [ISOPROTERENOL]	1	226 nM	–
CC(C)(Cc1ccc(I)cc1)NCC(O)c1ccc(O)c2nc(O)ccc12 (centres undefined)	1.3	5.6 nM	7.6 nM
CC(C)(Cc1ccccc1)NCC(O)c1ccc(O)c2nc(O)ccc12 (centres undefined)	1	6.9 nM	3.1 nM
